This is an account of results in ChEMBL document CHEMBL1157608, “The discovery of 4-{1-[({2,5-dimethyl-4-[4-(trifluoromethyl)benzyl]-3-thienyl}carbonyl)amino]cyclopropyl}benzoic acid (MK-2894), a potent and selective prostaglandin E2 subtype 4 receptor antagonist” (J Med Chem, 2010).

For experiment [1], the system named is Rattus norvegicus. The experiment can be described thus: Analgesic activity in po dosed Sprague-Dawley rat assessed as inhibition of carrageenan-induced mechanical hyperalgesia relative to control. It counts as functional. In a few lines:
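SD rats given subplantar carrageenan; compound dosed orally as a single dose; mechanical hyperalgesia read at 3 h post carrageenan, 1 h post dose; inhibition expressed vs vehicle control; n = 10-20/group; 1-way ANOVA/Dunnett's.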

For experiment [2], the species on record is Rattus norvegicus. The experiment can be described thus: Analgesic activity against complete Freund's adjuvant-induced Sprague-Dawley rat inflammatory pain assessed as inhibition of chronic paw swelling. It counts as functional. In a few lines: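 Adjuvant-induced arthritis in rats: CFA injected into primary paw on day 0; oral dosing in 0.5% methocel once daily for 9 days starting day 9; secondary paw swelling measured; plasma levels taken 24 h after final dose; n = 7/group; 1-way ANOVA/Dunnett's vs vehicle.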

Experiment [3] has as its target T1, Prostaglandin D2 receptor 2 (Homo sapiens, UniProt Q9Y5Y4).
T1 sequence (Q9Y5Y4 whole entry): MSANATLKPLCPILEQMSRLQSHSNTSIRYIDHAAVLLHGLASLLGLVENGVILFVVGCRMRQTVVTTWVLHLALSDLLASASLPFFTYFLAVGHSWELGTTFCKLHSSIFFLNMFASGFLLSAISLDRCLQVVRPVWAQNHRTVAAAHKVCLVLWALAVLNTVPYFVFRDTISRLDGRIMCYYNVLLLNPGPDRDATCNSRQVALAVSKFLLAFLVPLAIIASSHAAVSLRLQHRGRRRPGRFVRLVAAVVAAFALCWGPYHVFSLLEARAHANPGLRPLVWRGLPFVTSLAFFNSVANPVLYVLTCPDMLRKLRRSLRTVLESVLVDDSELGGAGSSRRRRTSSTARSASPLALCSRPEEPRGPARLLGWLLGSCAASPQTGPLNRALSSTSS
As to the kind of experiment: Displacement of [3H]PGD2 from human DP2 receptor expressed in HEK293-EBNA cells by scintillation counting. It counts as cell-based. In a few lines:
(§1)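 Radioligand binding on membranes from HEK 293(EBNA) clonal lines overexpressing each prostanoid receptor, using the respective 3H-prostaglandin or thromboxane ligand; EP4 binding also run with 10% human serum; Ki as means of at least three experiments (rEP2, rEP3 n = 1).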
On the technique in general: In a radioligand displacement assay an active substance lowers the binding of a labelled ligand.

Experiment [4] has as its target T2, Prostaglandin E2 receptor EP1 subtype (Homo sapiens, UniProt P34995).
T2 sequence (P34995 whole entry): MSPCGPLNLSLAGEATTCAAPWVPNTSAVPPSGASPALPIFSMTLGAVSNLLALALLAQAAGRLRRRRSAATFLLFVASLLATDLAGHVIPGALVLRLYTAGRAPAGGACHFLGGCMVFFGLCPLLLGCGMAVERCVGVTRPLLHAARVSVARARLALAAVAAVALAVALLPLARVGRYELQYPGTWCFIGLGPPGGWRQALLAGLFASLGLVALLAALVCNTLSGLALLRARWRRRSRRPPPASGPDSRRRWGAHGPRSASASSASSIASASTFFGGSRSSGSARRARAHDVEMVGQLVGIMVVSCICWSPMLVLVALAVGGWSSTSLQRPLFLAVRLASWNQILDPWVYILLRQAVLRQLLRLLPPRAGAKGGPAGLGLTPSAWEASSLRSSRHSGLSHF
As to the kind of experiment: Displacement of [3H]PGE2 from human EP1 receptor expressed in HEK293-EBNA cells by scintillation counting. Type of experiment: cell-based. In outline:
as §1

Experiment [5] concerns the target T3, Thromboxane A2 receptor (Homo sapiens, UniProt P21731).
T3 sequence (P21731 whole entry): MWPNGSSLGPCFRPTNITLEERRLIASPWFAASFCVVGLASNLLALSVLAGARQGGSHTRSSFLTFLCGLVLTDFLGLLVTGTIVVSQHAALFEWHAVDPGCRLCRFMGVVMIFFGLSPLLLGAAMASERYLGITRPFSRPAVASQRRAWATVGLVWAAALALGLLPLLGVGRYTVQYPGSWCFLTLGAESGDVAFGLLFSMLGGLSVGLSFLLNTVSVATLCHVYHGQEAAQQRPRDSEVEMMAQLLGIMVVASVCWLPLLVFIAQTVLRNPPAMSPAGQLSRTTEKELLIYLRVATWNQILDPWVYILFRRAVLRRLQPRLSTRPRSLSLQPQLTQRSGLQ
The experiment can be described thus: Displacement of [3H]SQ29548 from human TP receptor expressed in HEK293-EBNA cells by scintillation counting. Type of experiment: cell-based. In outline: as §1

Experiment [6] concerns the target Prostaglandin F2-alpha receptor (Homo sapiens, UniProt P43088). As to the kind of experiment: Displacement of [3H]PGF2alpha from human FP receptor expressed in HEK293-EBNA cells by scintillation counting. Type of experiment: cell-based. In outline:
as §1

Experiment [7] deals with T4, Prostaglandin E2 receptor EP4 subtype (Homo sapiens, UniProt P35408). As to the kind of experiment: Displacement of [3H]PGE2 from human EP4 receptor expressed in HEK293-EBNA cells by scintillation counting. Type of experiment: cell-based. In a few lines:
as §1

Experiment [8] deals with T5, Prostaglandin E2 receptor EP3 subtype (Homo sapiens, UniProt P43115).
T5 sequence (P43115 whole entry): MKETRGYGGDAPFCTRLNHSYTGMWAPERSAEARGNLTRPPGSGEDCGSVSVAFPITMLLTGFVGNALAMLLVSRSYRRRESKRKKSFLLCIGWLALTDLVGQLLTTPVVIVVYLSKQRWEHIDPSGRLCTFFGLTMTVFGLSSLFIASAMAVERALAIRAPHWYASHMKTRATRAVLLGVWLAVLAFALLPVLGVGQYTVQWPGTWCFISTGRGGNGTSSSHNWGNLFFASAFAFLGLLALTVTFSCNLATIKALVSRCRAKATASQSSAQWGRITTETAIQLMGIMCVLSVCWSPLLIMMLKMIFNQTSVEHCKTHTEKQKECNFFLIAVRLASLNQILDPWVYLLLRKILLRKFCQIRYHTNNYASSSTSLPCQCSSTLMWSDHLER
The experiment can be described thus: Displacement of [3H]PGE2 from human EP3 receptor expressed in HEK293-EBNA cells by scintillation counting. It counts as cell-based. In outline:
as §1

For experiment [9], the target named is Prostaglandin E2 receptor EP2 subtype (Homo sapiens, UniProt P43116). The experiment can be described thus: Displacement of [3H]PGE2 from human EP2 receptor expressed in HEK293-EBNA cells by scintillation counting. It counts as cell-based. In a few lines:
as §1

For experiment [10], the target named is T6, Prostaglandin D2 receptor (Homo sapiens, UniProt Q13258).
T6 sequence (Q13258 whole entry): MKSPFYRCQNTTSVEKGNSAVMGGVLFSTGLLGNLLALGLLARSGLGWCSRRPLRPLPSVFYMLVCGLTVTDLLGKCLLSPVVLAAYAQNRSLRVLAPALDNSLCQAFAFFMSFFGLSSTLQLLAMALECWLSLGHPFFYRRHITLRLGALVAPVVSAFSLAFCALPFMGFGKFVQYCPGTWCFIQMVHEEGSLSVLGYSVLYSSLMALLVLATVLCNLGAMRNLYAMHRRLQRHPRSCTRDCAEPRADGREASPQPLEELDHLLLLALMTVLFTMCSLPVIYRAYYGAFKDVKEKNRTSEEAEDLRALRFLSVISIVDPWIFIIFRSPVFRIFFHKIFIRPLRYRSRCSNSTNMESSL
The experiment can be described thus: Displacement of [3H]PGD2 from human DP1 receptor expressed in HEK293-EBNA cells by scintillation counting. Type of experiment: cell-based. In a few lines: as §1

The target in experiment [11] is Prostacyclin receptor (Homo sapiens, UniProt P43119). As to the kind of experiment: Displacement of [3H]iloprost from human IP receptor expressed in HEK293-EBNA cells by scintillation counting. Type of experiment: cell-based. In outline: as §1
Chain of Prostacyclin receptor (P43119 whole entry): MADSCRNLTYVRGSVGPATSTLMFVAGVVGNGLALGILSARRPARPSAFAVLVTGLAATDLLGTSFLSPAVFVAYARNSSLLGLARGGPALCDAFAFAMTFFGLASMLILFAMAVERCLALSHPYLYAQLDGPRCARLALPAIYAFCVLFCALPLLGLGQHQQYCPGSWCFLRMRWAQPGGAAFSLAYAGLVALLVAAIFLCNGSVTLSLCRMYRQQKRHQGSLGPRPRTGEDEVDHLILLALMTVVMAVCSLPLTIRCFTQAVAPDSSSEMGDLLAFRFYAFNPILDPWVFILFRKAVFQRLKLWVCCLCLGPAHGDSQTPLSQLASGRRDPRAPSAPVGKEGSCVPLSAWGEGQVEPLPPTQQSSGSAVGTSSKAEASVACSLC
In experiment [12] the target is T4, Prostaglandin E2 receptor EP4 subtype. The experiment can be described thus: Antagonist activity at human EP4 receptor expressed in HEK293 cells assessed as inhibition of PGE2-induced cAMP accumulation by scintillation proximity assay. Type of experiment: functional, cell-based. In a few lines:
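HEK 293 cells; inhibition of PGE2-induced cAMP accumulation measured, with and without 10% human serum; means of at least three experiments.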

pIC50, pKi: −log10 of the molar value.

Chain of Prostaglandin E2 receptor EP2 subtype (P43116 whole entry): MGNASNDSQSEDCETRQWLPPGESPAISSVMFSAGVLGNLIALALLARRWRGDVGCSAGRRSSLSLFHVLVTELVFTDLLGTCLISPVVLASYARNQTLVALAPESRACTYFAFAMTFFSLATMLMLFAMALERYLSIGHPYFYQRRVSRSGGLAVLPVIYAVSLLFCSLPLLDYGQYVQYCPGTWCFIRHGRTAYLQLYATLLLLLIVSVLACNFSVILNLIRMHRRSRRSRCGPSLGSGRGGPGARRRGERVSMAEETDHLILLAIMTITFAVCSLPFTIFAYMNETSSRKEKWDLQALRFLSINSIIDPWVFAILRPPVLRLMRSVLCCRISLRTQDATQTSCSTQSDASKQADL
Chain of Prostaglandin F2-alpha receptor (P43088 whole entry): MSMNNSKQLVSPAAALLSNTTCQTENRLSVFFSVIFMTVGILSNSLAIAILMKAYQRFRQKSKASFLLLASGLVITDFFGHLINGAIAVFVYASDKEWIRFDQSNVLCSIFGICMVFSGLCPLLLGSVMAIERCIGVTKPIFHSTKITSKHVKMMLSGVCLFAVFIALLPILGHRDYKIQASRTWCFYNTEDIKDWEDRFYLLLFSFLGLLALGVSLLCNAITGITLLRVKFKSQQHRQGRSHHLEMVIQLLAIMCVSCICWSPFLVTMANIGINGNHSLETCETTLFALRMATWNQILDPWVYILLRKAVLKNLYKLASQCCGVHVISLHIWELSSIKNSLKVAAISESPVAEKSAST
T4 sequence (P35408 whole entry): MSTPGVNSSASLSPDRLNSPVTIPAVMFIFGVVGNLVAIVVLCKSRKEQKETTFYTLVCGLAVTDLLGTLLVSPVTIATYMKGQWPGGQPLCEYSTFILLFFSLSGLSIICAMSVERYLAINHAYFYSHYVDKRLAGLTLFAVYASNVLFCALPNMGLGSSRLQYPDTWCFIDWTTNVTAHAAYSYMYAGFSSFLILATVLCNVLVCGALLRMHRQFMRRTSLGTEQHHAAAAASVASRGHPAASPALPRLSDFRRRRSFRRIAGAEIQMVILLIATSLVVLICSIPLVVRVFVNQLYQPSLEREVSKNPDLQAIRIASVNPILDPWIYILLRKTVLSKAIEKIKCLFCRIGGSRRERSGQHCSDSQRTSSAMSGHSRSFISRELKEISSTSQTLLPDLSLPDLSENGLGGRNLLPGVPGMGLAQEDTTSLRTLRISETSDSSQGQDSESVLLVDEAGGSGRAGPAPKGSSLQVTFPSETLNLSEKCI

`CS(=O)(=O)c1ccc(C2=C(c3ccc(F)c(F)c3)C(=O)OC2)cc1`: in experiment [1], the “inhibition (INH)” value is recorded as 70%. Besides, the ED50 in experiment [2] is 0.5 mg/kg.

Turning to `Cc1sc(C)c(C(=O)NC2(c3ccc(C(=O)O)cc3)CC2)c1Cc1cccc(C(F)(F)F)c1`, the pKi was under 5.30 in experiment [3]; under 5.30 in experiment [4]; under 5.30 in [5]; under 5.30 in experiment [6]; 9.12 in experiment [7]; under 5.30 in [8]. Further, the values for the pKi in [9], in experiment [10] and in experiment [11] were under 4.54, under 5.30 and under 5.30, respectively.

As for `Cc1sc(C)c(C(=O)N[C@@H](C)c2ccc(C(=O)O)cc2)c1Cc1cccc(C(F)(F)F)c1`, the pKi in experiment [3] is under 5.46; in experiment [4], under 5.46; in experiment [5] it was under 5.46; in experiment [6] it was under 5.46; in [7], 8.60; in experiment [8], under 5.46. Also, the pKi in experiment [9] is 6.10; in [10], under 5.46; in experiment [11], under 5.46. In [12], the pIC50 was 8.33.

Regarding `C[C@H](NC(=O)c1c(Cl)sc(Cl)c1Cc1cccc(Cl)c1)c1ccc(C(=O)O)cc1`, the pKi in [3] was under 6.34; in experiment [4] it was under 6.34; in experiment [5], under 6.34; in experiment [6], under 6.34; in [8] it was under 6.34; in experiment [9], 6.13. Also, the pKi in experiment [10] and in [11] was under 6.34 in each case. The pIC50 in experiment [12] was 8.44.

`CS(=O)(=O)c1ccc(C2=C(c3ccccc3)C(=O)OC2)cc1` [ROFECOXIB]: the ED50 in experiment [2] came to 0.7 mg/kg.

Regarding `Cc1sc(C)c(C(=O)NC2(c3ccc(-c4nn[nH]n4)cc3)CC2)c1Cc1ccc(C(F)(F)F)cc1`, the pKi was under 6.30 in [3]; under 6.30 in experiment [4]; under 6.30 in experiment [5]; under 6.30 in [6]; 9.20 in experiment [7]; under 6.30 in [8]. For the same compound, the pKi is under 4.54 in experiment [9], under 6.30 in [10] and under 6.30 in experiment [11]. The pIC50 in experiment [12] is 8.64.

With `Cc1sc(C)c(C(=O)N[C@@H](C)c2ccc(C(=O)O)cc2)c1Cc1cccc(Cl)c1`, the pKi in [3] was under 5.65; in experiment [4] it was under 5.65; in experiment [5], under 5.65; in [6] it was under 5.65; in experiment [8] it was under 5.65; in [9], 6.33. In addition, the pKi in [10] and in experiment [11] was under 5.65 each time. Besides, the pIC50 in [12] is 8.07.

Regarding `C[C@H](NC(=O)c1cscc1Cc1cccc(Cl)c1)c1ccc(C(=O)O)cc1`, the pKi in experiment [3] is under 5.14; in experiment [4], under 5.14; in experiment [5], under 5.14; in experiment [6] it was under 5.14; in experiment [7], 8.19; in experiment [8] it was under 5.14. In addition, the pKi in experiment [9] was 7.80; in [10], under 5.14; in experiment [11], under 5.14. In [12], the pIC50 is 7.92.

With `Cc1sc(C)c(C(=O)N[C@@H](C)c2ccc(C(=O)O)cc2)c1Cc1ccc(Cl)cc1`, the pKi in [3] was under 5.67; in experiment [4] it was under 5.67; in [5], under 5.67; in experiment [6] it was under 5.67; in [7] it was 8.54; in experiment [8] it was under 5.67. Also, the values for the pKi in [9], in experiment [10] and in experiment [11] were 6.69, under 5.67 and under 5.67, respectively. The pIC50 in experiment [12] is 8.27.

Consider `COc1cccc(OC)c1C1(C(=O)NS(=O)(=O)Cc2ccc(N3Cc4c(c(OCC(F)(F)F)c5cccnc5c4OCC(F)(F)F)C3=O)c(C)c2)CC1`, for which the ED50 in [2] came to 0.003 mg/kg/day.

As for `Cc1sc(C)c(C(=O)N[C@@H](C)c2ccc(C(=O)O)cc2)c1Cc1ccc(C(F)(F)F)cc1`, the pKi in experiment [3] was under 5.26; in [4], under 5.26; in experiment [5] it was under 5.26; in [6], under 5.26; in [8], under 5.26; in experiment [9] it was 5.92. The pKi in experiment [10] and in experiment [11] was under 5.26 each time. In experiment [12], the pIC50 was 8.35.

Regarding `C[C@@H](NC(=O)c1c(Cl)sc(Cl)c1Cc1cccc(Cl)c1)c1ccc(C(=O)O)cc1`, the pKi in experiment [3] was under 6.65; in experiment [4], under 6.65; in experiment [5], under 6.65; in experiment [6] it was under 6.65; in [7] it was 9.06; in [8] it was under 6.65. In addition, the pKi was 6.42 in experiment [9], under 6.65 in experiment [10] and under 6.65 in [11]. The pIC50 in [12] is 8.74.

In the case of `O=C(O)c1ccc(CNC(=O)c2c(Cl)sc(Cl)c2Cc2cccc(Cl)c2)cc1`, the pKi was under 6.20 in [3]; under 6.20 in experiment [4]; under 6.20 in [5]; under 6.20 in experiment [6]; 9.14 in experiment [7]; under 6.20 in experiment [8]. The figures for the pKi in [9], in [10] and in experiment [11] were 7.37, under 6.20 and under 6.20, respectively. Besides, the pIC50 in experiment [12] is 8.80.

Broadly, the ED50 is the dose at which the effect has come halfway, by size or by number of responders. Usually pKi stands for −log10 of the Ki, conventionally taken in molar units. A lower pKi goes with a high Ki. In general, pIC50 refers to −log10 of the IC50, conventionally taken in molar units.
